Results reported in ChEMBL document CHEMBL1135792, “Inhibition of the antibacterial target UDP-(3-O-acyl)-N-acetylglucosamine deacetylase (LpxC): isoxazoline zinc amidase inhibitors bearing diverse metal binding groups” (J Med Chem, 2002).
In brackets after ≈: the same amount, converted by molar mass.

Experiments:
Escherichia coli [1] = assay: Inhibition of Escherichia coli growth in vitro.; format: functional
Escherichia coli [2] = assay: Inhibition of EnvAl Escherichia coli growth in vitro.; format: functional
[3] = target: T1, UDP-3-O-acyl-N-acetylglucosamine deacetylase (Escherichia coli K-12, UniProt P0A725); assay: Inhibition of Escherichia coli LpxC(UDP-3-O-[R-3-hydroxymyristoyl]-GlcNAc deacetylase.
T1 sequence (P0A725 whole entry): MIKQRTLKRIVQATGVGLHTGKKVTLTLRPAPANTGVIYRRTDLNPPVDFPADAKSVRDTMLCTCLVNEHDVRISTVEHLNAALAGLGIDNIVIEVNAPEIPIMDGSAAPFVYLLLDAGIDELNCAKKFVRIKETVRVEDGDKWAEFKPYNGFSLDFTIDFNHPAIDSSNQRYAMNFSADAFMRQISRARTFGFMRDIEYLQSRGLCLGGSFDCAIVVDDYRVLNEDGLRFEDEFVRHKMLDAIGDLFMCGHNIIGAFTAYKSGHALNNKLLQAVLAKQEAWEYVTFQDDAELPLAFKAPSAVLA
In short: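 Purified E. coli LpxC (2.5 nM) preincubated 30 min on ice with inhibitor (0.1-500 µg/mL) and 1 mg/mL BSA. Stopped with NaOH, substrate and product separated by PEI-cellulose TLC, phosphorimaged. IC50 from eq 1.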

Escherichia coli [4] = assay: Antibacterial activity against Escherichia coli
Escherichia coli [5] = assay: Inhibitory activity measured against Escherichia coli; format: functional
Escherichia coli [6] = assay: Antibacterial activity against EnvA1 Escherichia coli; format: functional
Escherichia coli [7] = assay: Inhibition of Escherichia coli LpxC in a second order rate constant
In short: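 Purified E. coli LpxC (100 µM) preincubated at 30 °C with inhibitor (0-0.8 mM) in 100 mM bis-Tris pH 7, 12% DMF. Aliquots taken over time, diluted 10-fold into 27 mM UDP-GlcNAc, bis-Tris pH 7, 30 °C. UDP-GlcN read by fluorescamine (ex 395/em 485 nm). Pseudo-first-order kobs fit to exponential decay, then plotted against inhibitor concentration and fit by eq 2.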

Compound	zone diameter (Escherichia coli [1]) [mm]	zone diameter (Escherichia coli [2]) [mm]	IC50 [3] [µM]	MIC (Escherichia coli [4]) [µg/mL]	zone diameter (Escherichia coli [5]) [mm]	MIC (Escherichia coli [6]) [µg/mL]	Ki (Escherichia coli [7]) [µM]
COc1ccc(C2=NOC(C(=O)NN)C2)cc1 (racemic)	< 6	< 6	> 425				
CO[C@H]1/C=C/O[C@@]2(C)Oc3c(C)c(O)c4c(O)c(c(/C=N/N5CCN(C)CC5)c(O)c4c3C2=O)NC(=O)/C(C)=C\C=C\[C@H](C)[C@H](O)[C@@H](C)[C@@H](O)[C@@H](C)[C@H](OC(C)=O)[C@@H]1C [RIFAMPIN]				2 (≈ 2.43 µM)			
COc1ccc(C2=NOC(C(=O)NO)C2)cc1 (racemic)	< 6	21	13				
COc1ccc(C2=NO[C@H](C(=O)NO)C2)cc1		26	4.37		< 6	3.9 (≈ 16.5 µM)	
COc1ccc(C2=NOC(S(N)(=O)=O)C2)cc1 (centres undefined)	< 6	< 6	> 1200				
COc1ccc(C2=NOC(S(C)(=O)=O)C2)cc1 (racemic)	< 6	< 6	> 392				
COc1ccc(C2=NO[C@@H]([C@@H](O)CS)C2)cc1 (relative stereo)	< 6	< 6	> 400				
COc1ccc(C2=N[C@@H](C(=O)NO)CO2)cc1	11	24	3				
COc1ccc(C2=NOC(C(=O)Nc3nccs3)C2)cc1 (racemic)	< 6	< 6	> 392				
COc1ccc(C2=NOC([C@@H]3CS3)C2)cc1 (some centres undefined)	< 6	< 6					300
COc1ccc(C2=NOC(C(=O)NNC=O)C2)cc1 (racemic)	< 6	< 6	400				
COc1ccc(C2=NOC(C(=O)Nc3ccccn3)C2)cc1 (racemic)	< 6	< 6	> 336				
COc1ccc(C2=NOC([C@H]3CS3)C2)cc1 (some centres undefined)	< 6	< 6					800
COc1ccc(C2=NOC(CS)C2)cc1 (racemic)	< 6	< 6	22				
COc1ccc(C2=NO[C@@H](C(=O)NO)C2)cc1	< 6	< 6					
COc1ccc(C2=NOC(C(=O)O)C2)cc1 (racemic)	< 6	< 6	> 450				
COc1ccc(C2=NOC(P(C)(=O)O)C2)cc1 (racemic)	< 6	< 6	170				
COc1ccc(C2=NOC(C(=O)CSC(C)=O)C2)cc1 (racemic)	< 6	< 6	12				
COc1ccc(C2=NO[C@@H]([C@H](O)CS)C2)cc1 (relative stereo)	< 6	< 6	> 400				
COc1ccc(C2=NOC(C(=O)NCO)C2)cc1 (racemic)	< 6	< 6	> 400				
COc1ccc(C2=NOC(P(=O)(O)O)C2)cc1 (racemic)	< 6	< 6	4				
COc1ccc(C2=NOC(C(=O)CS)C2)cc1 (racemic)	< 6	< 6	27				
